# CendR NRP1 mod: modulators of CendR peptide binding to NRP-1, primary screen, biochemical, fluorescence polarization, uHTS; AID 602438, 2012; Neuropilin-1 (Homo sapiens), O14786; 0.85% of 360,000 active; FAM-RPARPAR peptide binding to NRP-1; inhibition, % at 25 µM;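 active = inhibition or corrected inhibition above about 18%, plus a signal ratio from 0.5 to 1.5, limit read from the data, passing the limit was not always enough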
# Target sequence (O14786 whole entry, looked up): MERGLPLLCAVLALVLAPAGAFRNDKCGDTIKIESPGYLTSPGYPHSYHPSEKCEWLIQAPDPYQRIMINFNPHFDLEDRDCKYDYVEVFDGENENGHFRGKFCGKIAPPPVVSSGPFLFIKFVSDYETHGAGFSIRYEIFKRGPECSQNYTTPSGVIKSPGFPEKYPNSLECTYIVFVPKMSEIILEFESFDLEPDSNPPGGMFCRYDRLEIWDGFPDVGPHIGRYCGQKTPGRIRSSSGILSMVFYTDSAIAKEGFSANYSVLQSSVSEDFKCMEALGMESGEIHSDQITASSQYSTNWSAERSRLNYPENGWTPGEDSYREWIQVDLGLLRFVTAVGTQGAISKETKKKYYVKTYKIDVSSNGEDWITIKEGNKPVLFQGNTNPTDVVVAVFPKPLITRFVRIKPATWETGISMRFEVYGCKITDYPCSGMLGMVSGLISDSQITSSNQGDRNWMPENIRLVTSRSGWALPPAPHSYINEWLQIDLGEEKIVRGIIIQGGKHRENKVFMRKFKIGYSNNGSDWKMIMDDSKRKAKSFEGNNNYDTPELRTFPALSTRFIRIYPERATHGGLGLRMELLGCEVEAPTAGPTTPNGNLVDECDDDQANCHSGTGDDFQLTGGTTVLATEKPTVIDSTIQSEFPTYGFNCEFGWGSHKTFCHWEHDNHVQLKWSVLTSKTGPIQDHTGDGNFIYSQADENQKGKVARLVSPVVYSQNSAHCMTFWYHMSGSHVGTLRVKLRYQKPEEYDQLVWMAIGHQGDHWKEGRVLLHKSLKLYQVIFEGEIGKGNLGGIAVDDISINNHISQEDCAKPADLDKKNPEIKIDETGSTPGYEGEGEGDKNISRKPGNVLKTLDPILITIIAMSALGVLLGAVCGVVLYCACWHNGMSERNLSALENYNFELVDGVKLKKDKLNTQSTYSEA
# PLCb3 inh: human PLC-beta3 inhibitors, primary screen, biochemical, fluorescence | 1-phosphatidylinositol 4,5-bisphosphate phosphodiesterase beta-3 (Homo sapiens), Q01970 | Purified PLC-beta3, fluorogenic substrate | inhibition, % at 12.2 µM | 0.18% of 370,000 active; in the data active = inhibition above about 11%;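 also: 0% = median of compound wells on plate and 100% = full blocker control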
# DDE Tn7 FP inh: inhibitors of Tn7 peptide binding to fibrin DD(E), primary screen, biochemical, fluorescence polarization, human fibrin, Tn7 probe | Fibrinogen beta chain (Homo sapiens), P02675 | FP displacement of FITC-Tn7 peptide from fibrin DD(E); 0% = median of compound wells per plate | inhibition, % at 8.3 µM | 0.13% of 370,000 active | AID 720508, 2013;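 active = inhibition above the mean of compounds falling within the control limits plus 3 SD of them, cut at about 14% in these data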;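 also: 0% = plate median of compound wells and 100% = 10 µM Aha-Tn7 peptide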
#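 Test system – human fibrin DD(E) · Times – 10 min preincubation, 3 h with tracer, room temperature · Detection – fluorescence polarization of the labelled Tn7 tracer · Measure – percent inhibition normalized to high-control wells · Benchmarks – high control wells with 10 µM unlabelled Aha-Tn7 peptide (full inhibition) · Repeats – singlicate testing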
# Tn6 DDE FP: inhibitors of Tn6 peptide binding to fibrin DD(E), primary screen, biochemical, fluorescence polarization, human fibrin, Tn6 probe | 0.21% of 370,000 active | Fibrinogen beta chain (Homo sapiens), P02675 | inhibition, % at 8.3 µM | AID 720509, 2013 | Fibrin DD(E) TRITC-Tn6 fluorescence polarization displacement;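 active = inhibition above a per-campaign cutoff: mean of compounds within control limits plus 3 SD, cut at about 15% in these data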;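 also: 0% = median of all compound wells on the plate and 100% = blocking peptide control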
# PLC-gamma1 inh: PLC-gamma1 enzyme inhibitors, primary screen, biochemical, fluorescence, purified enzyme. fluorogenic substrate. inhibition, % at 12.2 µM. 0.84% of 370,000 active; in the data active = inhibition above about 9.5%
# KLK7 zymogen act: proKLK7 zymogen activators, primary screen, biochemical, fluorescence intensity | 0.9% of 370,000 active | purified proKLK7, EDANS-DABCYL substrate fluorescence; 100% is mature enzyme control, 0% vehicle | Kallikrein-7 (Homo sapiens), P49862 | activation, % at 7 µM;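 active = activation above the mean of all tested compounds plus 3 SD, computed per campaign excluding outliers beyond control limits, cut at about 13% in these data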
# proKLK7 act conf: proKLK7 zymogen activators, confirmation, biochemical, fluorescence intensity, triplicate | activation, % at 7 µM | purified proKLK7, EDANS-DABCYL substrate fluorescence; scaled: vehicle 0, mature enzyme 100 | 68% of 3,200 active | shares compounds with KLK7 zymogen act;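 active = activation, as change over the incubation, above the mean of all tested compounds plus 3 SD, cut at about 13% in these data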
# EDANS-DABCYL int: EDANS-DABCYL substrate optical interference, artefact control for kallikrein-7 zymogen activator project, biochemical, fluorescence intensity, high throughput; shares compounds with KLK7 zymogen act; no enzyme, 4 h; solvent 0%, active enzyme control 100%; activation, % at 7 µM; 80% of 3,200 active;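 active = activation above the all-compound mean plus 3 SD, ignoring values outside control-based bounds, cut at about 4.8% in these data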;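 also: value is the 4 h activation minus the activation read at time zero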
# EDANS interf: EDANS fluorescence interference in dose response, no enzyme; shares compounds with KLK7 zymogen act; AID 720493; 20% of 250 active; EDANS-DABCYL peptide fluorescence interference; EC50, µM;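 active = compounds that raise the fluorescence signal in this interference counterscreen, with EC50 at or below 10 µM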;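 also: intact quenched peptide substrate alone read at 355 nm excitation and 520 nm emission; signal is fluorescence gain from T0 to T4 after four hours at room temperature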
# Active calls of the source: *; i = inactive; nt = no result shown. Shown are actives, neighbours in structure and some others; about 3% of the full set was active somewhere.
SMILES,CendR NRP1 mod,PLCb3 inh,DDE Tn7 FP inh,Tn6 DDE FP,PLC-gamma1 inh,KLK7 zymogen act,proKLK7 act conf,EDANS-DABCYL int,others
C=C(C)Cn1c2ccc(NC(=O)NCc3ccccc3)cc2c(=O)n1C,-2,i,3,4,-459,28*,32*,26*,EDANS interf=>70
O=C1c2ccccc2NC(c2ccco2)N1O (stereo unspecified),6,-12,-3,1,-14,0,nt,nt,
COc1ccc(CNC(=O)CN2C(=O)NC(C)(c3ccc(C(C)(C)C)cc3)C2=O)cc1 (stereo unspecified),-1,-5,7,2,0,1,nt,nt,
Cc1cc(N2CCN(C)CC2)n2cc(-c3ccc(F)cc3)nc2n1,-4,-491,0,1,-378,32*,6,6.5*,
C[C@@H]1ON(C)[C@H]2C[C@H]3c4[nH]c5c(-c6ccccc6)cccc5c4CCN3C[C@@H]12,nt,-148,-9,0,-134,2,nt,nt,
CCn1c2ccccc2c2cc(NC(=O)COC(=O)c3cc(F)cc(F)c3)ccc21,nt,0,9,-3,-2,0,nt,nt,
CCn1c(=O)c2cc(C(=O)NCCN(C)C)sc2c2ccccc21,2,-160,4,-4,-129,35*,0,6.0*,
CNc1cnc(-c2ccc(C(=O)N3CCOCC3)cc2)cn1,5,-385,-8,1,-320,20*,20*,22*,
CC1CCN(C(=O)c2cc3c(=O)n4ccccc4nc3s2)CC1,8,i,-13,-5,i,23*,23*,26*,
Cc1cc(C(=O)NC(=S)Nc2cccc(NC(=O)C(C)C)c2)ccc1[N+](=O)[O-],4,-1,1,5,3,0,nt,nt,
O=C(Nc1ccc(OC(F)(F)F)cc1)Nc1c(-c2ccccc2)nc2ncccn12,nt,i,2,-11,-435,-4,nt,nt,
Cc1ccnc(NC(=S)NC(=O)c2cncc(Br)c2)c1,1,1,3,0,5,13*,14*,15*,
Cc1cc(C)c2c(N)c(C(=O)Nc3ncc(C)s3)sc2n1,2,i,-4,-15,i,33*,-27,-48,
N=c1c(C(=O)NCc2ccccc2)cc2c(=O)n3ccccc3nc2n1CCCN1CCOCC1,-15,-325,2,0,-282,13*,2,3,
O=C(NCc1ccccc1)C1C(=O)Nc2ccccc2C(=O)N1C1CCCC1 (stereo unspecified),9,-36,-5,-5,-12,1,nt,nt,
CC(C)c1cc(C(C)C)c(S(=O)(=O)N2CCCC(C(=O)NCc3cccs3)C2)c(C(C)C)c1 (stereo unspecified),nt,-2,-1,1,-1,0,nt,nt,
COc1ccc(-c2ccc3nnc(SCC(=O)N4CCCC4)n3n2)cc1,-20,i,7,0,i,15*,17*,13*,EDANS interf=>70
Cc1ccccc1C(=O)N(Cc1ccccn1)CC1CCCO1 (stereo unspecified),nt,0,-3,0,-1,0,nt,nt,
O=C(N/N=C/c1cc2c(cc1Br)OCO2)c1c[nH]c2ccccc12,-3,-11,-8,-1,-12,15*,0,1,
Cc1c(CC(=O)N2CCN(C(=O)C3COc4ccccc4O3)CC2)c(=O)oc2cc(O)cc(O)c12 (stereo unspecified),2,i,8,8,i,61*,68*,67*,
CCN(C(=O)COC(=O)c1[nH]c(=O)[nH]c(=O)c1N)c1ccccc1,-8,-6,-2,7,0,13*,24*,28*,
Cc1ccc(-c2nc(=O)[nH]c3ccccc23)cc1,18,-369,-1,0,-258,14*,16*,19*,
COC(=O)C1CN(Cc2ccccc2)CCS(=O)(=O)N1Cc1cn(Cc2ccc(C)cc2)nn1 (stereo unspecified),nt,3,4,-2,1,0,nt,nt,
CN1CCN(C(=O)c2cc3c(ccc4ccccc43)oc2=O)CC1,-5,i,-3,0,i,56*,22*,21*,
CC(=O)Nc1ccc(NC(=O)CSc2ncc(C(=O)Nc3ccccc3)c(=O)n2C)cc1,-11,-3,-5,-5,-1,0,nt,nt,
SMILES,CendR NRP1 mod,PLCb3 inh,DDE Tn7 FP inh,Tn6 DDE FP,PLC-gamma1 inh,KLK7 zymogen act,proKLK7 act conf,EDANS-DABCYL int,others
COC1=CC(=O)c2nc(Cl)ccc2C1=O,26*,4,-8,-12,10*,92*,161*,161*,
CCOC(=O)C1C[C@@H](O)C=CC1=O (stereo partly specified),nt,-1,6,-1,1,nt,nt,nt,
CC(C)C[C@@H]1COc2cccc(F)c2S(=O)(=O)N1C,nt,2,-7,0,0,1,nt,nt,
COc1ccc(NC(=O)CSc2ncnc3scc(-c4ccc(C)cc4)c23)cc1OC,nt,1,-2,6,-1,0,nt,nt,
Cc1ccc(S(=O)(=O)c2cc3c(=O)n4ccccc4nc3n(C)c2=N)cc1,-13,-32,0,6,-23,2,nt,nt,
CC(=O)c1cc(-c2ccccc2)n(CC(=O)NCc2ccccc2)c1C,nt,2,-6,-1,3,0,nt,nt,
COC(=O)[C@]1(CNS(=O)(=O)C2CC2)CC(=O)N(C)[C@@H]1c1ccccc1,nt,2,0,7,1,0,nt,nt,
CCOc1ccc(CNc2nnnn2C)cc1,1,-4,0,1,0,-1,nt,nt,
C=CC[C@@H](CC(=O)N(CCO)Cc1ccccc1)C(=O)N[C@@H](COC(=O)[C@@H](CC=C)Cc1ccc(F)cc1)Cc1ccccc1,7,8,-11,0,2,0,nt,nt,
C/C(CCc1ccco1)=N\NC(=O)CNc1cccc2ccccc12,0,-93,2,-4,-81,33*,8,6.1*,

# Assay outcomes: PubChem BioAssay, several laboratories
